Source: PubChem
Measles CPE: protection of cells from measles virus. protection (pct of control), % at 4 µM. AID 841. 140,000 tested, 1.5% active. Measles virus-infected cells, CPE protection, absorbance; in the data active = protection mostly above about 24%, no sharp cut-off; inactive = mostly below about 26%
Yeast life ext: yeast lifespan extension | S. cerevisiae growth with nicotinamide, OD615; deaD strain in restrictive glucose medium | inhibition of the nicotinamide effect, % at 10 µM | 130,000 tested, 0.68% active | AID 775;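 active = inhibition above a set limit, placed 3 SD over the median of all compounds, cut at about 26% in these data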;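 note: 0% = nicotinamide-treated wells and 100% = cells grown without nicotinamide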
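Measured by: optical density (absorbance) at 615 nm; System: modified budding yeast, DeaD strain; Medium: restrictive CSMM-D dextrose medium; Timing: 4 h preincubation then 48 h treatment at 30 °C.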
sEH inh: soluble epoxide hydrolase (human) inhibition; P34913; recombinant human sEH enzymatic activity assay; inhibition, % at 2 µM; 91,000 tested, 0.34% active; in the data active = inhibition above about 80%
Target sequence (P34913 whole entry, looked up): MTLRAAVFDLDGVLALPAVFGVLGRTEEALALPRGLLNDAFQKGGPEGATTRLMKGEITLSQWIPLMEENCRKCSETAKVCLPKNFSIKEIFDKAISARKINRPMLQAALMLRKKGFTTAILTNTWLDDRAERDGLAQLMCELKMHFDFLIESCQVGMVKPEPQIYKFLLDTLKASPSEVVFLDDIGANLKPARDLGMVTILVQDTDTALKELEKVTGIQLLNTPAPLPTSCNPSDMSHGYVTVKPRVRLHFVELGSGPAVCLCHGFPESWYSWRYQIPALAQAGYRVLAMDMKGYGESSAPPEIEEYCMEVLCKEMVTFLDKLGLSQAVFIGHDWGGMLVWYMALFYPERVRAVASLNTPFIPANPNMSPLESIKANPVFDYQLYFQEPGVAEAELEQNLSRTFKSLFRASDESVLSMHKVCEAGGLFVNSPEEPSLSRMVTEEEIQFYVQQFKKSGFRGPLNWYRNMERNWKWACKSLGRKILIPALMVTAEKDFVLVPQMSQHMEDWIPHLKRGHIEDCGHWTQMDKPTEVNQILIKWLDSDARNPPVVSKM
SDO1 yeast rescue: restores growth of sdo1-depleted yeast; z-score at 10 µM; 140,000 tested, 0.21% active; S. cerevisiae sdo1-depleted JHY4D growth rescue, OD600 30 h; hits give high values; pdr5 snq2 efflux-pump mutant strain; AID 817;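 active = z-score above 3 at both the 24 hr and the 30 hr optical density reads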;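 note: z-score against mean and SD of all compound wells on the same plate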
sEH act: soluble epoxide hydrolase (human) activation | 91,000 tested, 0.04% active | purified human sEH enzymatic activity, activator screen | activation, % at 2 µM | AID 717 | P34913; in the data active = activation above about 37%
BB579 growth dn: yeast BB579 growth reduction in restrictive medium | S. cerevisiae BB579 growth, OD615, 48 h | inhibition, % at 10 µM | 140,000 tested, 0.51% active;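 active = inhibition above a set limit, 3 SD over the mean compound inhibition, cut at about 44% in these data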
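System: DeaD yeast strain BB579; buffer or medium: CSMM-D dextrose restrictive medium; technique: OD at 615 nm; schedule: 4 h cell preincubation, 48 h compound exposure, 30 °C humidified; doses: single 10 µM dose; controls: amphotericin B 10 µg/mL, positive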
* hit, by the source's call. This is a sample that favours compounds with a hit; in the whole collection about 3% have one here.

For Cc1ccc(S(=O)(=O)NCCc2nnc3ccc(SCC(=O)Nc4nc5ccccc5s4)nn23)cc1 the results were Measles CPE 30*, Yeast life ext 0, SDO1 yeast rescue 0.76 and BB579 growth dn -12.
CC(=O)O[C@H]1C[C@@]2(C)[C@@H](C[C@@H](O)[C@H]3[C@@]4(C)CC[C@@H](O)[C@@H](C)C4CC[C@@]32C)/C1=C(\CCC=C(C)C)C(=O)O (stereo partly drawn) was read as Measles CPE 1, Yeast life ext 8, SDO1 yeast rescue 0.38 and BB579 growth dn -36.
For CCn1cnc2sc(C(=O)N(Cc3ccc(N(C)C)cc3)Cc3ccco3)c(C)c2c1=O the results were Measles CPE 55*, Yeast life ext -11, SDO1 yeast rescue -0.78 and BB579 growth dn -45.
Screening O=C1COc2ccc(C(=O)c3ccccc3C(=O)NCc3ccco3)cc2N1 returned Measles CPE 5, Yeast life ext -9, sEH inh 9, SDO1 yeast rescue 0.75, sEH act -7 and BB579 growth dn -20.
CCN1C(=O)N[C@H](c2ccc(Br)cc2)C(C(C)=O)=C1C was read as Measles CPE 18, Yeast life ext 40*, SDO1 yeast rescue 0.3 and BB579 growth dn -20.
`Clc1ccc2[nH]c3c(c2c1)CCc1cn[nH]c1-3` gave Measles CPE 4, Yeast life ext -29, sEH inh 2, SDO1 yeast rescue -2.4, sEH act -2 and BB579 growth dn 100*.
Screening CS(=O)(=O)C1=NSC2=NC(=O)/C(=C\c3ccc(-c4ccccc4)o3)C(=N)N21 returned Measles CPE 2, Yeast life ext 2, SDO1 yeast rescue -0.03 and BB579 growth dn -2.
CCCCCSc1nc2c(c(=O)[nH]c(=O)n2C)n1C was read as Measles CPE 19, Yeast life ext 58*, SDO1 yeast rescue 0.46 and BB579 growth dn 13.
`Cc1nc2nc3c(c(=O)n2[nH]1)CCCC3` gave Measles CPE 29*, Yeast life ext -19, sEH inh 14, SDO1 yeast rescue 2.4, sEH act -14 and BB579 growth dn -50.
`N/C(=N\c1nc2c(c(=O)[nH]1)CCCC2)Nc1ccccc1` gave Measles CPE 4, Yeast life ext -7, sEH inh 6, SDO1 yeast rescue 0.18, sEH act -6 and BB579 growth dn -12.
Screening CCOc1ncccc1C(=O)NCc1ccc(C)cc1 returned Measles CPE 11, Yeast life ext -7, SDO1 yeast rescue 0.23 and BB579 growth dn -13.
`Cn1c(=O)c2c(ncn2CCCNC2=CC(C)(C)CC(=O)C2)n(C)c1=O` gave Measles CPE 17*, Yeast life ext -10, sEH inh 0, SDO1 yeast rescue 0.71, sEH act 5 and BB579 growth dn -52.
CCOC(=O)c1c(N)sc2c(OC)c(Br)ccc12 was read as Measles CPE 37, Yeast life ext -23, sEH inh 8, SDO1 yeast rescue -2.2, sEH act -6 and BB579 growth dn 95*.
`CC(C)CC(c1nnnn1C(C)C)N1CCN(c2ccccc2)CC1` (stereo not drawn) gave Measles CPE 9, Yeast life ext -12, sEH inh 8, SDO1 yeast rescue -0.52, sEH act -6 and BB579 growth dn -22.
For Cc1ccc(/C=C/C(=O)c2ccccc(=O)c2O)c(C)c1 the results were Measles CPE 8, Yeast life ext -11, SDO1 yeast rescue -1.2 and BB579 growth dn 99*.
Screening O=C(ONC1=NCCCCC1)c1ccc(Cl)cc1 returned Measles CPE 3, Yeast life ext -20, sEH inh 12, SDO1 yeast rescue -2.7, sEH act -14 and BB579 growth dn 98*.
Screening CCOc1ccc(S(=O)(=O)Oc2ccc3ccccc3c2)cc1 returned Measles CPE 10, Yeast life ext -3, SDO1 yeast rescue 0.14 and BB579 growth dn -16.
`Cc1oc(CC(C)C)cc1C(=O)Nc1cccc2ccccc12` gave Measles CPE 37*, Yeast life ext -4, sEH inh 4, SDO1 yeast rescue -2.1, sEH act -5 and BB579 growth dn -51.
Screening O=C(COc1c(F)c(F)c(C(F)(F)F)c(F)c1F)Nc1ccc(N2CCOCC2)c(Cl)c1 returned Measles CPE 5, Yeast life ext -4, sEH inh 83*, SDO1 yeast rescue -1.9, sEH act -83 and BB579 growth dn -22.
`COc1cccc(/C=N/N2C(=O)CSC2=S)c1O` gave Measles CPE 14, Yeast life ext -4, SDO1 yeast rescue -0.82 and BB579 growth dn 72*.
Screening CCS(=O)(=O)c1ccc2oc(SCC(=O)NC3CCCC(C)C3C)nc2c1 (stereo not drawn) returned Measles CPE 19*, Yeast life ext -8, sEH inh 60, SDO1 yeast rescue 0.4, sEH act -59 and BB579 growth dn -21.
`CCOC(=O)C(NCCCCl)c1ccccc1` (stereo not drawn) gave Measles CPE 6, Yeast life ext -6, sEH inh -3, SDO1 yeast rescue 0.09, sEH act 4 and BB579 growth dn 15.
`O=C(O)CN=C(NS(=O)(=O)c1ccccc1)c1ccccc1` gave Measles CPE 7, Yeast life ext -3, sEH inh 5, SDO1 yeast rescue -0.07, sEH act -3 and BB579 growth dn 10.
For CCC(C)(C)C(=O)Nc1ncc(S(=O)(=O)c2ccc([N+](=O)[O-])cc2)s1 the results were Measles CPE 53*, Yeast life ext -5, sEH inh -8, SDO1 yeast rescue -0.53, sEH act 11 and BB579 growth dn -29.
CCCCN(C(=N)N1CCCCC1)c1nc(C)c([N+](=O)[O-])c(=O)[nH]1 was read as Measles CPE 16, Yeast life ext 4, SDO1 yeast rescue 0.65 and BB579 growth dn -26.
For Cc1ccc(SCCC(=O)NCCSCc2ccccc2C)cc1 the results were Measles CPE 6, Yeast life ext -1, sEH inh 83*, SDO1 yeast rescue -1.1, sEH act -83 and BB579 growth dn -21.
Screening CCc1c(C(=O)N/N=C/c2ccc(C)o2)csc1C returned Measles CPE 11, sEH inh 79, SDO1 yeast rescue 0.16, sEH act -79 and BB579 growth dn 8.
`CCOC(=O)CCc1c(C)nc2ncnn2c1C` gave Measles CPE 3, Yeast life ext -17, sEH inh 12, SDO1 yeast rescue 0.79, sEH act -12 and BB579 growth dn -23.
Screening COc1ccc(-c2nc(C)sc2CC(=O)O)cc1 returned Measles CPE 11, Yeast life ext -1, sEH inh -6, SDO1 yeast rescue 0.37, sEH act 4 and BB579 growth dn -30.
Screening COc1ccc(-c2cnn3c(N)c(S(=O)(=O)C(C)(C)C)cnc23)cc1 returned Measles CPE 4, Yeast life ext 30*, sEH inh -24, SDO1 yeast rescue -1.3, sEH act 26 and BB579 growth dn -2.
